According to ChEMBL document CHEMBL1155210, “The discovery of tertiary-amine LXR agonists with potent cholesterol efflux activity in macrophages” (Bioorg Med Chem Lett, 2009):

Legend:
RAW264.7 [1] = assay: Induction of [3H]cholesterol efflux in mouse RAW264.7 cells loaded with acetylated-LDL after 24 hrs relative to 2-(3-(3-((2-chloro-3-(trifluoromethyl)benzyl)(2,2-diphenylethyl)amino)propoxy)phenyl)acetic acid; assay type: functional
Procedure, shortened: (§1)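 Mouse RAW 264.7 macrophages were grown overnight, then loaded for 24 h with acetylated LDL (final 50 µg/mL) plus 3H-cholesterol (5 µCi/mL). Cells were washed and held 24 h in serum-free, phenol red-free medium with 1% fatty acid-free BSA and compound in DMSO. Efflux then ran 24 h into medium with 0.1% BSA, 5 µg/mL apoA-I and fresh compound. Filtered medium and NaOH cell lysate were counted by scintillation.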

Macrophage [2] = assay: Increase in ABCA1 gene expression in human primary macrophages at 30 nM relative to control; assay type: functional
Macrophage [3] = assay: Increase in ABCA1 gene expression in human primary macrophages at 100 nM relative to control; assay type: functional
Macrophage [4] = assay: Increase in ABCG1 gene expression in human primary macrophages at 30 nM relative to control; assay type: functional
Macrophage [5] = assay: Increase in ABCG1 gene expression in human primary macrophages at 100 nM relative to control; assay type: functional
Macrophage [6] = assay: Increase in SREBP1 gene expression in human primary macrophages at 100 nM relative to control; assay type: functional
Macrophage [7] = assay: Increase in ABCA1 gene expression in human primary macrophages; assay type: functional, cell-based
Macrophage [8] = assay: Increase in ABCG1 gene expression in human primary macrophages; assay type: functional, cell-based
[9] = Plasma clearance in Sprague-Dawley rat at 2.6 mg/kg, iv; assay type: ADME, organism-based; parameters: dose 2.6 mg/kg, route intravenous
[10] = Volume of distribution at steady state in Sprague-Dawley rat at 2.6 mg/kg, iv; assay type: ADME, organism-based; parameters: dose 2.6 mg/kg, route intravenous; settings: in vivo, read-out: Vdss
[11] = Half life in Sprague-Dawley rat at 2.6 mg/kg, iv; assay type: ADME, organism-based; parameters: dose 2.6 mg/kg, route intravenous; settings: in vivo
[12] = Cmax in Sprague-Dawley rat at 2.6 mg/kg, iv; assay type: ADME, organism-based; parameters: dose 2.6 mg/kg, route intravenous; settings: in vivo
[13] = Half life in Sprague-Dawley rat at 4.5 mg/kg, po; assay type: ADME, organism-based; parameters: dose 4.5 mg/kg, route oral; settings: in vivo
Procedure, shortened: (§2)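 Pharmacokinetics were measured after an intravenous dose of 2.6 mg/kg and an oral dose of 4.5 mg/kg. Oral half-life and oral bioavailability (F%) are reported as mean ± deviation.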

[14] = target: T1, Oxysterols receptor LXR-alpha (Homo sapiens, UniProt Q13133); assay: Agonist activity at human LXRalpha assessed as association of SRC1 to LXRalpha ligand binding domain by FRET based cell-free ligand sensing assay
T1 sequence (Q13133 whole entry): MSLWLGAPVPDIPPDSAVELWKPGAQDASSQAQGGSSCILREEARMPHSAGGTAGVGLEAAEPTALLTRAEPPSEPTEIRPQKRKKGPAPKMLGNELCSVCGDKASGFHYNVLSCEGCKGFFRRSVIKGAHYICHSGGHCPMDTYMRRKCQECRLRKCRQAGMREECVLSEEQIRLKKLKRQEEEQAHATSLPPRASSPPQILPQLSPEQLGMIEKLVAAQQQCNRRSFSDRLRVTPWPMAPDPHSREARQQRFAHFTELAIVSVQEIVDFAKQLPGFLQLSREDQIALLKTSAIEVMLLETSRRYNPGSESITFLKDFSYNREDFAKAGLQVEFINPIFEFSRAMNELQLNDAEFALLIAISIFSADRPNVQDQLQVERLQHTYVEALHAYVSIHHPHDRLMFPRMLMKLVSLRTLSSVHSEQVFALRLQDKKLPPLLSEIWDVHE
Procedure, shortened: (§3)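 Cell-free FRET ligand-sensing assay measuring ligand-dependent recruitment of a 24-amino-acid steroid receptor coactivator 1 (SRC1) fragment to the LXR ligand-binding domain. Percent efficacy is expressed against the maximal agonist response of the reference agonist. Values are means of at least two experiments, standard deviation ≤10%.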

[15] = target: T2, Oxysterols receptor LXR-alpha (Homo sapiens) (UniProt Q13133); assay: Agonist activity at human LXRalpha assessed as association of SRC1 to LXRalpha ligand binding domain by FRET based cell-free ligand sensing assay relative 2-(3-(3-((2-chloro-3-(trifluoromethyl)benzyl)(2,2-diphenylethyl)amino)propoxy)phenyl)acetic acid; procedure, shortened: as §3
T2 sequence (whole entry): T1 sequence (Q13133 whole entry)

[16] = target: T3, Oxysterols receptor LXR-beta (Homo sapiens, UniProt P55055); assay: Agonist activity at human LXRbeta assessed as association of SRC1 to LXRbeta ligand binding domain by FRET based cell-free ligand sensing assay; procedure, shortened: as §3
T3 sequence (P55055 whole entry): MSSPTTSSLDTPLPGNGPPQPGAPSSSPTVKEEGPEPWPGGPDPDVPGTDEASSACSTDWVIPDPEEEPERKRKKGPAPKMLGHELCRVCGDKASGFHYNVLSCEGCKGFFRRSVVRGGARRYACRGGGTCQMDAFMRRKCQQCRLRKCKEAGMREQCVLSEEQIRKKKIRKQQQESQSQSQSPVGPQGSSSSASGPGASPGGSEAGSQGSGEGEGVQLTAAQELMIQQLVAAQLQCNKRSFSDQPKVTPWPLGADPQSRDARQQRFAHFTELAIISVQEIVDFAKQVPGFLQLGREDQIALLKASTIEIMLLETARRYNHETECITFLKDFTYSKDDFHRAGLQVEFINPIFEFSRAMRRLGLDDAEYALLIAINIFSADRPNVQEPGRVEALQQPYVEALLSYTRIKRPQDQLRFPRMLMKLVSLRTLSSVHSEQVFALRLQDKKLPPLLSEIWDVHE

[17] = Oral bioavailability in Sprague-Dawley rat at 4.5 mg/kg; assay type: ADME, organism-based; settings: in vivo; procedure, shortened: as §2
[18] = target: T4, Nuclear receptor subfamily 1 group I member 2 (Homo sapiens, UniProt O75469); assay: Binding affinity to PXR by scintillation proximity binding assay
T4 sequence (O75469 whole entry): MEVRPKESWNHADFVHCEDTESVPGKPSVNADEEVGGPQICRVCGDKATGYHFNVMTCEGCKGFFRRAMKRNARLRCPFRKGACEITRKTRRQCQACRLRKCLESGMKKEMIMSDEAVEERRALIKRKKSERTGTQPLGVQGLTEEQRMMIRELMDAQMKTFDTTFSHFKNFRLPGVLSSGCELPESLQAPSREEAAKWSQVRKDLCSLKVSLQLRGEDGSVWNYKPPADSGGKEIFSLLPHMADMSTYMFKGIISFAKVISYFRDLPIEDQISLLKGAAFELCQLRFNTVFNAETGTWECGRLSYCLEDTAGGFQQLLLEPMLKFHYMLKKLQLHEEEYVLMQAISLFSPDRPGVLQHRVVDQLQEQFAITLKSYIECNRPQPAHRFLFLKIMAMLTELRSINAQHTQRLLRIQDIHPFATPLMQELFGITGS

RAW264.7 [19] = assay: Induction of [3H]cholesterol efflux in mouse RAW264.7 cells loaded with acetylated-LDL after 24 hrs; assay type: functional, cell-based; procedure, shortened: as §1
[20] = target: Oxysterols receptor LXR-beta (Homo sapiens) (UniProt P55055); assay: Agonist activity at human LXRbeta assessed as association of SRC1 to LXRbeta ligand binding domain by FRET based cell-free ligand sensing assay relative to 2-(3-(3-((2-chloro-3-(trifluoromethyl)benzyl)(2,2-diphenylethyl)amino)propoxy)phenyl)acetic acid; parameters: concentration or dose not given beside the values

Row | SMILES | fold change (FC) (RAW264.7 [1]) | fold change (FC) (Macrophage [2]) | fold change (FC) (Macrophage [3]) | fold change (FC) (Macrophage [4]) | fold change (FC) (Macrophage [5]) | fold change (FC) (Macrophage [6]) | Activity (Macrophage [7]) | Activity (Macrophage [8]) | clearance [9] [mL/min/kg] | Vd [10] [L/kg] | half-life [11] [h] | Cmax [12] [ng/mL] | half-life [13] [h] | EC50 [14] [µM] | Activity [15] [%] | EC50 [16] [µM] | bioavailability [17] [%] | Ki [18] [µM] | EC50 (RAW264.7 [19]) [µM] | Activity [20] [%]
1 | C[C@H](CCOc1cccc(CC(=O)O)c1)N(Cc1cccc(C(F)(F)F)c1Cl)CC(c1ccccc1)c1ccccc1 [ABEQUOLIXRON] | 2 | 3.6 | 6.3 | 4.2 | 8 | 5.5 | Dose-dependent effect | Dose-dependent effect | 23.7 | 1.9 | 1.82 | 2130 | 2.4 | 0.074 | 100 | 0.025 | 71 | > 10 | 0.017 | 89
2 | C[C@H](CCN(Cc1cccc(C(F)(F)F)c1Cl)CC(c1ccccc1)c1ccccc1)Oc1cccc(CC(=O)O)c1 |  |  |  |  |  |  |  |  |  |  |  |  |  | 0.2 | 78 | 0.041 |  | > 10 | 0.034 | 76
3 | C[C@@H](CCOc1cccc(CC(=O)O)c1)N(Cc1cccc(C(F)(F)F)c1Cl)CC(c1ccccc1)c1ccccc1 |  |  |  |  |  |  |  |  |  |  |  |  |  | 0.211 | 91 | 0.087 |  |  | 0.054 | 80
4 | O=C(O)Cc1cccc(OCCCN(Cc2cccc(C(F)(F)F)c2Cl)CC(c2ccccc2)c2ccccc2)c1 |  | 2 | 3.1 | 3.2 | 5.4 | 4.1 | Dose-dependent effect | Dose-dependent effect |  |  |  |  |  | 0.2 |  |  |  | 2 | 0.029 | 
5 | CC(C)(C(=O)O)c1cccc(OCCCN(Cc2cccc(C(F)(F)F)c2Cl)CC(c2ccccc2)c2ccccc2)c1 | 2 | 3 | 4 | 7.5 | 11.2 | 5.8 | Dose-dependent effect | Dose-dependent effect |  |  |  |  |  | 0.043 | 100 | 0.015 |  |  | 0.007 | 95
6 | CC(C(=O)O)c1cccc(OCCCN(Cc2cccc(C(F)(F)F)c2Cl)CC(c2ccccc2)c2ccccc2)c1 (stereo not given) | 2 |  |  |  |  |  |  |  |  |  |  |  |  | 0.046 | 100 | 0.015 |  |  | 0.015 | 90
7 | C[C@@H](CCN(Cc1cccc(C(F)(F)F)c1Cl)CC(c1ccccc1)c1ccccc1)Oc1cccc(CC(=O)O)c1 |  |  |  |  |  |  |  |  |  |  |  |  |  | 0.365 | 39 | 0.145 |  |  |  | 59
8 | C[C@H](CCOc1cccc(C(C)(C)C(=O)O)c1)N(Cc1cccc(C(F)(F)F)c1Cl)CC(c1ccccc1)c1ccccc1 | 2 |  |  |  |  |  |  |  |  |  |  |  |  | 0.009 | 100 | 0.011 |  |  | < 0.003 | 100
9 | O=C(O)Cc1ccc2oc(CCN(Cc3cccc(C(F)(F)F)c3Cl)CC(c3ccccc3)c3ccccc3)cc2c1 |  |  |  |  |  |  |  |  |  |  |  |  |  | 0.305 | 20 | 0.145 |  |  |  | 26
10 | C[C@@H](COc1cccc(CC(=O)O)c1)CN(Cc1cccc(C(F)(F)F)c1Cl)CC(c1ccccc1)c1ccccc1 |  |  |  |  |  |  |  |  |  |  |  |  |  | 0.28 | 67 | 0.086 |  |  | 0.076 | 70
11 | O=C(O)Cc1ccc2cc(CCN(Cc3cccc(C(F)(F)F)c3Cl)CC(c3ccccc3)c3ccccc3)oc2c1 |  |  |  |  |  |  |  |  |  |  |  |  |  | 0.331 | 53 | 0.063 |  |  |  | 75
12 | O=C(O)C1CCCc2c(OCCCN(Cc3cccc(C(F)(F)F)c3Cl)CC(c3ccccc3)c3ccccc3)cccc21 (racemic) | 2 | 1.4 | 2.6 | 2 | 3.6 | 2.6 | Dose-dependent effect | Dose-dependent effect |  |  |  |  |  | 0.056 | 100 | 0.026 |  |  | 0.018 | 100
13 | CCC(CC)(C(=O)O)c1cccc(OCCCN(Cc2cccc(C(F)(F)F)c2Cl)CC(c2ccccc2)c2ccccc2)c1 |  |  |  |  |  |  |  |  |  |  |  |  |  | 0.38 | 69 | 0.174 |  |  |  | 68
